Measurements: ChEMBL document CHEMBL4513216, “Probing the Open Global Health Chemical Diversity Library for Multistage-Active Starting Points for Next-Generation Antimalarials” (ACS Infect Dis, 2020)

Test: Toxicity liver stage against HepG2, at 10uM
Assay type: cell-based
Design: test concentration 10 uM, cell line HepG2-A16-CD81EGFP
Settings: human, HepG2-A16-CD81EGFP cells; read-out: INHIBITION
Method in brief: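 Uninfected HepG2-A16-CD81EGFP cells, 3 × 10^3 per well, 1536-well, plated on prespotted compound at 10 μM final, parasite-free screening media added to match infected plates; puromycin 10 μM positive, DMSO 0.5% negative; run in parallel with 48 h PbLuc assay at 37 °C, 5% CO2; viability by CellTiter-Glo luminescence, normalized to controls.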

Structure (SMILES) | cytotoxicity at 10 µM
Cc1nnc(CN2CCOC(c3ccc(Cl)cc3)C2)o1 (configuration not stated) | 5.33%
Cc1noc([C@@H]2C[C@H](NC(=O)C3CCCCC3)CN2C)n1 | -4.89%
Cc1cc(C)n(Cc2ccc(-c3noc(C(=O)NCCO)n3)cc2)n1 | -9.45%
CCOC(=O)NCc1nn(CCN2CCCC2)c(=O)c2ccccc12 | 9.66%
CC(=O)c1cccc(NC(=O)Cn2cnc(-c3cccs3)cc2=O)c1 | -4.44%
O=C(NC1CCN(c2ccc(-c3ccccc3F)nn2)C1)c1cc[nH]n1 (configuration not stated) | 3.17%
Cc1cc(CNC(=O)c2cnoc2C)c(C)o1 | -6.32%
Cn1c2c(ccc1=O)CC(NC(=O)Cc1ccsc1)CC2 (configuration not stated) | 4.08%
c1coc(CN2CCn3c(CN4CCOCC4)nnc3C2)c1 | 9.1%
O=S(=O)(C1CC1)N1CCC2(CC1)COC(COc1cccnc1)C2 (configuration not stated) | 9.49%
CS(=O)(=O)NC[C@]12COC[C@H]1CN(C(=O)c1ccncn1)C2 | 9.2%
COc1cc(CC(O)CO)c(OC)c2c1OCO2 (configuration not stated) | -9.96%
CSc1[nH]nc(NC(=O)c2ccncc2)c1C#N | 10.6%
CS(=O)(=O)Nc1ccn(Cc2cccc(F)c2)n1 | 13.1%
CCc1cc(=O)n(CC(=O)N2CCCC2)c(-c2ccc(F)cc2)n1 | 8.66%
CNC(=O)c1cc(-c2ccccc2)nc2ncnn12 | -4.66%
Cc1cc(Nc2nc(C)cc(C)n2)cc(C2CCCN2)n1 (configuration not stated) | 0.407%
COc1cccc([C@@H]2N[C@H](c3nccs3)Cc3ccsc32)c1OC | 5.24%
Cc1cc(C)n(CC(C)CNC(=O)N(C)Cc2ccco2)n1 (configuration not stated) | 4.47%
O=C(CCOc1ccc(Cl)cc1)NCCCn1cccn1 | -12.1%
COc1ccc(C(C)NCCC(N)=O)cc1F (configuration not stated) | -7.77%
O=C(NCc1nnc2n1CCC2)c1ccc(Br)s1 | 2.74%
COCCCNc1cc(C(=O)N2CCOCC2)ccc1C | 7.1%

Structure (SMILES) | cytotoxicity at 10 µM
COCCOc1ccc(CNC2CCc3ncnn3C2)cc1OC (configuration not stated) | -7.2%
O=C(CCn1ccnc1)N1CCCC(n2cncn2)C1 (configuration not stated) | 0.0383%
CCOCc1cccc(NCc2c[nH]nc2-c2cccnc2)c1 | -3.9%
CN(C)c1ncccc1CNc1snc(Cl)c1C#N | -5.1%
COc1cccc(Cc2nnc(SCCS(C)(=O)=O)o2)c1 | 2.72%
CC1COCCN1c1ncnc2sccc12 (configuration not stated) | 14.1%
O=C(NCCc1nnc2n1CCC2)N(Cc1ccco1)C1CCCC1 | 5.04%
Cc1ccc(C(=O)N2CCOC(c3nc(C(C)(C)C)n[nH]3)C2)c(=O)[nH]1 (configuration not stated) | 1.31%
c1cnnc(N2CCCC2CNCc2nnc(C3CC3)o2)c1 (configuration not stated) | 1.41%
Cc1n[nH]c(C2CN(C(=O)c3cc(C4CC4)on3)CCO2)n1 (configuration not stated) | -9.63%
CC(C)(C)OC(=O)N1CCC[C@H](NCc2cc[nH]c2)C1 | 1.05%
Cc1nnc(C(NS(=O)(=O)c2cc(C#N)ccc2C)C(C)C)[nH]1 (configuration not stated) | 4.98%
O=C(C1CCCN(Cc2ccccc2)C1)N1CCc2sccc2C1 (configuration not stated) | 2.41%
CNC(=O)NC(=O)CN1CCCN(CC(F)(F)F)CC1 | -2.37%
Cc1cc(NC(=O)Nc2ccc3c(ccn3CCN(C)C)c2)n(C)n1 | 3.38%
CSc1ccsc1C(=O)NS(=O)(=O)c1cnn(C)c1 | -5.35%
COC(=O)CCC(=O)NC1CCCc2cc(OC(F)F)ccc21 (configuration not stated) | -4.52%
CCc1nc(CN2CCCC2C(=O)NC)cs1 (configuration not stated) | -3.09%
CC(SCC(=O)N(C)CC(=O)NC1CC1)c1cc(F)ccc1F (configuration not stated) | 8.13%
Cc1nc(CN(CCS(C)(=O)=O)C(C)C)no1 | 0.329%
NC(=O)CNC(=O)c1ccc(CNCc2ccc(Cl)cc2Cl)cc1 | -41.5%
CCC(CC(=O)Nc1ccc2c(c1)CC(=O)N2)c1ccccc1 (configuration not stated) | -1.06%
FC(F)(F)c1n[nH]c2c1CN(Cc1cn3ccccc3n1)CC2 | 7.76%

Structure (SMILES) | cytotoxicity at 10 µM
CN(CCNC(=O)Nc1cnn(C)c1)Cc1ccc(F)cc1 | 7.72%
N#Cc1ccc(N2CCCN(CC(=O)N3CCNC(=O)C3)CC2)cc1 | 5.27%
CNC(=O)Cc1noc(Cc2cccc(Br)c2)n1 | 1.06%
CCN1CCNC(=O)C12CCN(C(=O)Cc1ccccn1)CC2 | 4.71%
CN(C)Cc1nc(-n2cnc(C(=O)NCC3CC3)c2)n2ccccc12 | 1.55%
CN(Cc1ccccn1)c1nccc(N2CCN[C@H]3CS(=O)(=O)C[C@H]32)n1 | 10.5%
COc1ccc(Oc2cccnc2)cc1CN1CCCC1 | 2.67%
CCC[C@H]1CN(Cc2ccccc2C#N)C[C@@H]1NS(C)(=O)=O | -11%
COCC(=O)N1CCC2(CC1)c1ccccc1[C@@H](N1CCSCC1)[C@@H]2O | 4.58%
CN(Cc1cc(C2CC2)on1)C(=O)C(c1cccnc1)N1CCCC1 (configuration not stated) | -41.6%
Cc1ccc(N2CCC(c3[nH]ncc3Cc3ccccc3)CC2)nn1 | -6.86%
COCCCN(Cc1cnc(C2CCCCC2)nc1)C1CCN(C)CC1 | -4.43%
NC(=O)Cn1ccnc1C1CCCN(Cc2nc3ccccc3s2)C1 (configuration not stated) | -17%
COCCc1noc(-c2cn(Cc3ccccc3C)nn2)n1 | 3.15%
O=S1(=O)CCC(n2nc(Cc3cccs3)nc2-c2cnccn2)C1 (configuration not stated) | -6.33%
CN1CCc2[nH]nc(C(=O)N3CCC4(CN(C)C(=O)O4)C3)c2C1 (configuration not stated) | -46.4%
O=C(CN1CC(c2ccccc2)CC1=O)N1CCC(c2ncc[nH]2)CC1 (configuration not stated) | -0.234%
CC(C)Oc1cc(N2CCN(Cc3ccsc3)C(CCO)C2)nc(N)n1 (configuration not stated) | -6.35%
FC(F)(F)c1ccc(-n2ccnc2-c2cc3n(n2)CCNC3)cn1 | -4.65%
Cc1nccnc1N1CCC(Cc2ccccc2Cl)(C(=O)O)CC1 | 12.6%
CCCc1cncnc1N1CCC(NCc2ccncc2)CC1 | 6.31%
c1ccc(CN(Cc2cccc3cnccc23)CC2CCCO2)nc1 (configuration not stated) | -5.68%
COCC(C)Nc1ccc(-c2nc(Cc3ccc(F)cc3)no2)cn1 (configuration not stated) | 7.22%

Structure (SMILES) | cytotoxicity at 10 µM
CSCC(=O)N1CCCN(c2ccncc2C)CC1 | -6.09%
Cn1ncnc1-c1ccnc(N2CCC(C(O)c3cccs3)CC2)n1 (configuration not stated) | -39.2%
COc1cc(F)ccc1-c1cc(N)ccn1 | -9.5%
CCc1cnc(N)nc1N1CCN(C(C)=O)CC1 | -51.7%
Cc1ccc(-c2ccnc(NC(C)c3ncc[nH]3)n2)c(C)n1 (configuration not stated) | 3.29%
CS(=O)(=O)N1CCC(NCC2(N3CCOCC3)CCCCC2)CC1 | -3.27%
CNC1CCN(C2CCN(c3ccc(-c4ccco4)cc3)CC2)CC1 | -22.4%
Cc1oc(-c2ccc(F)cc2F)nc1CN1C[C@@H](C)O[C@@H](C)C1 | -39.9%
Cc1cnccc1CN(C)C1CCN(c2ncnc3[nH]cnc23)CC1 | -42.9%
CCn1cc(CN2CCC(CCC(=O)Nc3ccccc3Cl)CC2)cn1 | -0.99%
C1CCC(c2nnc3sc(C4CCCO4)nn23)C1 (configuration not stated) | 8.61%
Cn1cc(CN(Cc2cccc(-n3cccn3)c2)C2CC2)cn1 | -15.4%
CC[C@H]1CN(C(=O)c2cnc(CN3CCCC3)s2)CC[C@@]1(C)O | -16%
CCc1cccc(OCCN(C)C(=O)c2ccccc2NCC(=O)O)c1 | -2.69%
CCN1CCN(c2ncc(-c3cc(C)no3)c(-c3ccoc3C)n2)CC1 | 1.16%
Cc1cccnc1C(=O)N1CCCC(c2[nH]ncc2S(C)(=O)=O)C1 (configuration not stated) | 7.58%
CCOc1ccc(Cl)c(C(=O)NC)n1 | -4.63%
CC(NS(C)(=O)=O)C(=O)N1CCCN(Cc2cscn2)CC1 (configuration not stated) | -5.95%
CC(C(=O)NCc1ccnc(N(C)C)c1)n1cccn1 (configuration not stated) | -13.8%
CCOc1ccc(CC(CNC(=O)c2ccoc2C)C(N)=O)cc1 (configuration not stated) | 7.87%
CC(C)c1ncncc1C(=O)N1CCN(Cc2cscn2)CC1 | -5.75%
CCc1ccc(O)c(C(=O)NC2CCN(Cc3ccncc3)CC2)c1 | 5.52%
c1cnnc(N2CCCC2CNCc2cc[nH]n2)c1 (configuration not stated) | -0.807%

Structure (SMILES) | cytotoxicity at 10 µM
Cc1nc(-c2ccsc2)ccc1C(=O)NCCC(=O)N1CCCC1 | -9.57%
Cc1nn(C)c(C)c1C1CCCN1CCCc1nc2ccccc2o1 (configuration not stated) | -4.3%
Cc1ccc(F)cc1S(=O)(=O)NCc1cccnc1N(C)C | 0.716%
O=C(NCCn1nc2ccccn2c1=O)c1cccc2[nH]ncc12 | -0.472%
CNCc1ccc([C@@H]2CN(C)C[C@H]2C(N)=O)cc1 | 7.67%
CNC(=O)C(C)(C)N1CCC[C@H]1C(=O)NCCN(C)C | 2.2%
CCOc1ccc(CC(=O)N2CCN(c3nccn3CC)CC2)cc1 | 11.1%
Cc1ccc(CN[C@@H]2COC[C@H]2c2ccc(F)cc2)cc1C | 9.07%
Cc1noc(C)c1CN1CCCC2(CCN(CC3CCCC3)C2)C1 (configuration not stated) | -4.1%
CC(=O)N1CCO[C@@H]2CN(C(=O)c3ccc4ncccc4c3)CC[C@@H]2C1 | 8.22%
CC(C)N1CCC2(CC1)C(=O)N(CCN(C)C)c1ccccc12 | -121%
CNCC(=O)N1CCCC(c2nccnc2Oc2cccc(F)c2)C1 (configuration not stated) | 6.87%
CCCN1CCCn2c(nc(CNC(=O)N3CCCC3)cc2=O)C1 | 12.1%
COc1ncccc1CN1C[C@H]2CCN(C(C)C)C[C@H]2C1 | 2%
Cc1nc(COC[C@@H]2CCC[C@@]23CNCCO3)cs1 | 3.29%
CCOc1ccc2ccccc2c1CNCC1CCNCC1 | -9.67%
Cn1ccnc1C(=O)N[C@@H]1CN(Cc2ccc(F)cc2)[C@@H]2CCCO[C@@H]21 | -111%
O=C1NC2(CCN(Cc3nccs3)CC2)CC1c1ccncc1 (configuration not stated) | -1.31%
COc1ccc(Cl)cc1S(=O)(=O)N1C[C@H]2CC[C@@H](C1)N(C)C2=O | 3.98%
CN1CCN(C=C2N=C(c3cc(-c4ccccc4F)n[nH]3)ON2)CC1 | -4.92%
